Measured values pooled from the literature.
Lines come from different studies, so protocols differ.
DRD3: D(3) dopamine receptor (DRD3, Homo sapiens, UniProt P35462)
HDAC5: Histone deacetylase 5 (HDAC5, Homo sapiens, UniProt Q9UQL6)
SLC6A3: Sodium-dependent dopamine transporter (SLC6A3, Homo sapiens, UniProt Q01959)

| SMILES | target | read-out | action | technique | IC50 [µM] |
| --- | --- | --- | --- | --- | --- |
| Cc1[nH]c(C)c(S(=O)(=O)Nc2ccc(C(F)(F)F)c(Cl)c2)c1C(=O)N1CCCC1 | DRD3 | β-arrestin recruitment | antagonist | – | 2.8 |
| CCCN(CCC)S(=O)(=O)c1ccc(C(=O)O)cc1 | Taste receptor type 2 member 16 (TAS2R16, Homo sapiens, UniProt Q9NYV7) | inositol phosphate | antagonist | TR-FRET | 770 |
| COc1c(Cl)cccc1Nc1c(-c2ccncc2OC[C@@H]2COCCO2)[nH]c2c1C(=O)NCC2 | Discoidin domain-containing receptor 2 (DDR2, Homo sapiens, UniProt Q16832) | cell-free assay | – | TR-FRET | 0.0533 |
| N=C(N)c1ccc(OCCCCCOc2ccc(C(=N)N)cc2)cc1 | Coagulation factor XI (F11, Homo sapiens, UniProt P03951) | enzyme activity | inhibitor | absorbance | > 100 |
| Cc1cc(O)c(-c2ccc([C@@H](C)CN(C)C)cc2)c2c1[nH]c(=O)c1sccc12 | Cyclin-dependent kinase 12, with cyclin K (CDK12, Homo sapiens, UniProt Q9NYV4) | enzyme activity | inhibitor | – | > 1 |
| COc1ccc(N(Cc2nc(-c3ccc(F)cc3)cs2)C(=O)CCCCCC(=O)NO)cc1 | HDAC5 | enzyme activity | inhibitor | – | > 10 |
| Cc1[nH]c(C)c(C(=O)N2CCC(F)(F)C2)c1C(=O)Nc1ccc(C(F)(F)F)c(Cl)c1 | DRD3 | β-arrestin recruitment | antagonist | – | 41 |
| NS(=O)(=O)c1ccc(Nc2nc(-c3cc4cc(Br)ccc4oc3=O)cs2)c(Br)c1 | Carbonic anhydrase 12 (CA12, Homo sapiens, UniProt O43570) | enzyme activity | inhibitor | absorbance | 6.18 |
| COc1ccc(N(Cc2csc(-c3ccc(C)cc3)n2)C(=O)CCCCCC(=O)NO)cc1 | HDAC5 | enzyme activity | inhibitor | – | > 10 |
| CCc1ccc(NS(=O)(=O)c2c(C)[nH]c(C)c2C(=O)N2CCC(F)(F)C2)cc1Cl | DRD3 | β-arrestin recruitment | antagonist | – | 5.2 |
| CNc1nc(C#Cc2ccc(Cl)s2)nc2c1ncn2[C@H]1[C@H](O)[C@H](O)[C@]2(CC#N)C[C@H]12 | SLC6A3 | transporter uptake | inhibitor | radiometric | 0.36 |
| CN(C)C(=O)c1cc2cnc(Nc3ccc(-c4cccc5c(=O)cc(N6CCOCC6)oc45)cc3)nc2n1C1CCCC1 | DNA-dependent protein kinase catalytic subunit (PRKDC, Homo sapiens, UniProt P78527) | enzyme activity | inhibitor | – | 0.202 |
| Cc1[nH]c(C)c(S(=O)(=O)Nc2cc(Cl)cc(Cl)c2Cl)c1C(=O)N1CCC(F)(F)C1 | DRD3 | β-arrestin recruitment | antagonist | – | 12 |
| N#CC[C@@]12C[C@@H]1[C@@H](n1cnc3c(NCCCCCCc4ccccc4)nc(I)nc31)[C@H](O)[C@@H]2O | SLC6A3 | transporter uptake | inhibitor | radiometric | 1.7 |
| Cc1[nH]c(C)c(S(=O)(=O)Nc2ccc(C(F)(F)F)c(Cl)c2)c1C(=O)N1CCc2ccccc21 | DRD3 | G protein activation | antagonist | BRET | 21 |
| O=C(NO)c1ccc(Cn2cnc3c(Nc4ccc(Cl)cc4)ncnc32)cc1 | HDAC5 | enzyme activity | inhibitor | – | 0.473 |
